# Screening results: PubChem BioAssay, several laboratories
# Shown are actives, neighbours in structure and some others; about 1.9% of the full set was active somewhere.
# RanGTP-Impb inh = inhibitors of RanGTP-importin-beta interaction, primary screen, biochemical, FRET, CFP-Ran, YFP-importin-beta, homogeneous. cell-free CFP-Ran/YFP-importin-beta FRET ratio. AID 2216. inhibition, % (concentration not given with the values). actives 1.1% (n = 300,000);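 active = more than half of the replicate wells show a fall in the fluorescence ratio signal beyond about 16%, limit read from the data, passing the limit was not always enough; inconclusive = exactly half of the replicate wells pass the set limit; inactive = fewer than half of replicates pass the limit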;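 note: 0% = DMSO wells and 100% = Ran loaded with GDP instead of GTP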
# Runt-SMMHC FRET = blocks binding of human RUNX1 Runt domain to CBFb-SMMHC | Q01196+Q13951 | Cerulean-Runt/Venus-CBFb-SMMHC FRET ratio 530/480, 1 h | inhibition, % at 20 µM | actives 0.74% (n = 220,000);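 active = mean inhibition across duplicate retests at 20 µM reaching about 50%, limit read from the data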;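 note: 0% = DMSO wells and 100% = wells with excess untagged CBFb-SMMHC; inhibitors lower the FRET ratio by blocking Runt binding to CBFb-SMMHC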
# Runt-CBFb FRET = blocks binding of human RUNX1 Runt domain to CBFb; Q01196+Q13951; Cerulean-Runt/Venus-CBFb FRET ratio 530/480, 1 h; inhibition, % at 20 µM; actives 0.46% (n = 220,000);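 active = inhibition over about 50% at 20 µM in the single-dose screen, limit read from the data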;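 note: 0% = DMSO wells and 100% = excess unlabeled CBFb competitor control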
#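 Measured by: fluorescence energy transfer, 422 nm excitation, 530/480 nm emission; test system: Cerulean-tagged RUNX1 Runt domain (FRET donor) fusion protein; buffer or medium: Tris pH 7.5 buffer with BSA; compound: one dose, 20 µM compound, 1% DMSO; times: two 1 h room-temperature incubations shielded from light; benchmarks: unlabeled CBFb 5 µM, positive control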
# TbHK1 inh = T. brucei hexokinase 1 inhibition; inhibition, % at 10 µM; actives 0.11% (n = 220,000); recombinant TbHK1, G6PDH-coupled NADH A340;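 active = inhibition of 50% or more in the single-dose primary screen; inactive = inhibition below 50%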
# Hck Nef HTS = blocks Nef-activated human Hck kinase | inhibition, % at 20 µM | Recombinant Hck-YEEI plus Nef, Z-Lyte FRET kinase assay | actives 0.68% (n = 220,000);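 active = Hck-Nef kinase inhibition above about 50%, limit read from the data; inactive = inhibition below that limit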;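 note: 0% = DMSO with Hck plus Nef and 100% = Hck alone without Nef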
# Target sequence (P08631 whole entry, looked up): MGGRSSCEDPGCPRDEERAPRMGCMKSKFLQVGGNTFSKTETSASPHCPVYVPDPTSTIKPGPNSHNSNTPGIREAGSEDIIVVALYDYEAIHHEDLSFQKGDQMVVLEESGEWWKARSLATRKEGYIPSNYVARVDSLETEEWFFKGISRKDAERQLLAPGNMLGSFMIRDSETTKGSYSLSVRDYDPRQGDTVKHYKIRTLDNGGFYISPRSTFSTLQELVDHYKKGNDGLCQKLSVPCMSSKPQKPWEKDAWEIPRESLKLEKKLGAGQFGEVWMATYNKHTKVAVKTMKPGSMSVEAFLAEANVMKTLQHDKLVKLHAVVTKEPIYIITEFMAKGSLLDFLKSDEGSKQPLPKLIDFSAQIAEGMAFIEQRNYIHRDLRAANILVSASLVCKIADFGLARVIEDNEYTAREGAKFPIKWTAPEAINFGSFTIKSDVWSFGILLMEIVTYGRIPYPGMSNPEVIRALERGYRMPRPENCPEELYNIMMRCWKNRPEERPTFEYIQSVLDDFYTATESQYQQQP
# Hck-Nef confirm = Hck-Nef kinase inhibition, confirmation; calls only at 10 µM; actives 28% (n = 1,300); Recombinant Hck-YEEI:Nef, Z-Lyte FRET kinase assay; AID 463188; shares compounds with Hck Nef HTS;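 active = average inhibition of at least 50%, with Z-scores no higher than 3 in both the phospho-tyrosine peptide and fluorescence counterscreens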
# Active calls of the source: *; i = inactive; ? = inconclusive; . = not tested or not shown; + = active, no number.
SMILES,RanGTP-Impb inh,Runt-SMMHC FRET,Runt-CBFb FRET,TbHK1 inh,Hck Nef HTS,Hck-Nef confirm
N#Cc1ccc(OCC(=O)Nc2cccc(S(=O)(=O)NC3=NCCCCC3)c2)cc1,-1,.,.,.,.,.
Cc1cccc(NC(=O)CCc2nnc3ccc(NCc4ccco4)nn23)n1,1,.,.,.,.,.
CCOC(=O)c1c(CCl)nc2ccccc2c1C,0,2,1,-3,26,.
Cc1c(NS(=O)(=O)c2ccc3c(c2)OCCO3)cccc1-c1nc2cccnc2s1,-2,-6,6,-6,3,.
CC1CCCC(C)N1C(=O)CSc1nc2c(c(=O)n(C)c(=O)n2C)n1C (stereo not drawn),1,.,.,.,.,.
COC(=O)C1=C(NC(=O)c2cccs2)CCS1,.,1,7,66*,7,.
O=C(Nc1cnn(C23CC4CC(CC(C4)C2)C3)c1)c1cnn2c(C(F)(F)F)cc(-c3ccco3)nc12,?,-7,-6,-19,81*,+
CCOc1ccc(NC2=CC(=O)CC(c3ccco3)C2)cc1 (stereo not drawn),5,1,3,-7,18,.
COc1cccc(Nc2nc(N)c([N+](=O)[O-])c(NCc3ccccc3)n2)c1,-4,2,-3,-11,20,.
Cc1ccc(C2=NN(C(=O)CSc3nc4ncc(Cl)cc4[nH]3)C(c3ccco3)C2)cc1 (stereo not drawn),0,26,18,1,77*,i
Cc1cccc(Cc2nnc(CCC(=O)N(C)Cc3ccncc3C)o2)c1,?,-11,-3,-1,84*,i
CCSC1=N/C(=C\c2ccc(C(=O)O)cc2)C(=O)S1,-1,2,-1,-5,8,.
C=CCn1c(NS(=O)(=O)c2ccccc2)c(S(=O)(=O)c2ccc(C)cc2)c2nc3ccccc3nc21,76*,4,1,-4,83*,i
COc1cc2oc(-c3ccc(O)cc3)cc(=O)c2c(O)c1OC,?,-3,0,-53,89*,+
CCOC(=O)c1c(/N=C/N(C)C)sc(C=O)c1-c1ccccc1,6,134*,103*,-12,98*,i
CCOC(=O)c1c(/N=C/N(C)C)sc(/C=N/Nc2ccccc2)c1-c1ccccc1Cl,-4,44,29,-23,5,.
COc1ccccc1OCCOc1ccc(/C=C2/C(=N)N3OC(C)=CC3=NC2=O)cc1OC,3,-57,-2,-37,89*,+
CCn1ncc(C2=NOC(C(=O)NCc3ccc(Cl)cc3)C2)c1C (stereo not drawn),-3,-4,2,-2,-2,.
N=c1c(S(=O)(=O)c2ccc(Br)cc2)cc2c(=O)n3ccccc3nc2n1Cc1ccccc1,0,.,.,.,.,.
CN(CC(=O)Nc1ccc(F)c(F)c1F)C(=O)/C=C/c1ccc(Cl)cc1,1,-4,-2,5,1,.
CC(=O)C1=C(O)C(=O)N(c2ccc(Br)cc2)C1c1ccccc1[N+](=O)[O-] (stereo not drawn),0,.,.,.,.,.
CCCCOC(=O)c1nc[nH]c1C(=O)OCCCC,-1,4,-1,-3,24,.
CCc1nnc(NS(=O)(=O)c2ccc(NC(=S)NC(=O)/C=C/c3ccc(C(C)C)cc3)cc2)s1,-5,-83,-47,7,65*,+
CCNC(=O)/C(C#N)=C/c1c(N2CCN(c3ccc(OC)cc3)CC2)nc2c(C)cccn2c1=O,11,.,.,.,.,.
CCCCCc1c(O)nc(SCC(=O)O)[nH]c1=O,.,.,.,2,0,.
SMILES,RanGTP-Impb inh,Runt-SMMHC FRET,Runt-CBFb FRET,TbHK1 inh,Hck Nef HTS,Hck-Nef confirm
N=c1c(C(=O)NCC2CCCO2)cc2c(=O)n3ccccc3nc2n1C1CCCCC1 (stereo not drawn),12,.,.,.,.,.
CCOc1ccc(N2CC(O)=C(c3nc4ccccc4c(=O)[nH]3)C2=N)cc1,-1,-5,-1,-21,55*,i
Cc1cc(C(=O)NC(C)C2CCCO2)c(C)o1 (stereo not drawn),-3,.,.,.,.,.
Cc1cc(NC(=O)c2cccs2)n(-c2nc3ccccc3[nH]2)n1,1,-3,-1,-11,85*,i
O=C(Cn1nnc(-c2ccc(NC(=O)c3ccccc3F)cc2)n1)NCc1ccc(F)cc1,3,-3,3,8,61*,i
O=C(CSc1nc(-c2ccc(F)cc2)nc2c1Cc1ccccc1O2)Nc1cccc(C(=O)O)c1,-4,-17,37,19,153*,+
O=C(O)c1ccc(N2C(=O)/C(=C/c3ccc(-c4ccc([N+](=O)[O-])cc4)o3)C=C2c2ccccc2)cc1,-11,-44,11,28,72*,+
CC1C=CCC2C(=O)N(c3ccc(OC(=O)c4cccs4)cc3)C(=O)C12 (stereo not drawn),6,-1,0,0,17,.
COc1ccccc1C(=O)Oc1cc(N)n(S(=O)(=O)c2ccccc2)n1,-2,-5,5,7,107*,i
Cc1cc(C)n2nc(C)c(-c3ccccc3)c2n1,4,.,.,.,.,.
Cc1ccc(S(=O)(=O)c2c(N)n(Cc3ccco3)c3nc4ccccc4nc23)cc1,?,.,45,-16,26,.
COC(=O)Cc1c(C)c2ccc(OCC(=O)N3CCOCC3)cc2oc1=O,-1,4,0,-29,1,.
COc1cc2ccccc2cc1C(=O)Nc1cccnc1,1,0,2,3,12,.
CCN(CC)c1ccc(-c2nn3c(-c4n[nH]c5c4CCC5)nnc3s2)cc1,7,32,12,-4,61*,i
O=C(NCc1cnc2ccccn12)C1CCC(=O)N(Cc2ccccc2F)C1 (stereo not drawn),-3,.,.,.,.,.
CC(/C=C1\SC(=S)N(NS(=O)(=O)c2ccc(C)cc2)C1=O)=C\c1ccccc1,0,-5,-6,14,99*,+
COc1cc(NC(=O)c2cccs2)c(C(=O)OCC(=O)NC(=O)NCc2ccccc2)cc1OC,-1,-1,4,-29,68*,i
O=C(Cn1c2ccc(F)cc2c2nc3n(c(=O)c21)CCS3)Nc1ccc(Cl)cc1F,1,-6,-1,-9,61*,i
Cc1nn(CCc2nn[nH]n2)c2nc(-c3ccc(C4CCCCC4)cc3)cc(C(F)(F)F)c12,0,-4,5,46,71*,+
CCCCN(C)CCOc1ccccc1OCC,-1,2,1,2,60*,i
CCc1ccc(-c2ccc3nnc(SC)n3n2)cc1,-1,.,.,.,.,.
O=C1/C(=C/c2ccccc2Cl)SC(=S)N1CCCC(=O)N(CCO)c1ccccc1,1,.,.,.,.,.
COc1ccc2nc(Cl)cc(Cl)c2c1,0,-3,0,-2,19,.
Oc1cc2c(cc1C(c1ccc(Cl)c(Cl)c1)N1CCCC1)OCO2 (stereo not drawn),2,22,8,1,70*,i
CC(C)(C)NC(=O)COC(=O)c1ccc(Cl)cc1O,2,2,-1,-2,22,.
CCC(=O)Oc1ccc2c(C)cc(=O)oc2c1C,2,20,11,3,54*,i
NC(=S)n1[nH]c(-c2ccc([N+](=O)[O-])cc2)c(N=Nc2ccc(Cl)cc2)c1=O,.,-10,-4,-2,71*,+
Cc1cc(C)cc(NC(=O)Nc2c(Br)cnn2C)c1,-1,.,.,.,.,.
